Test results reported in article PMC4027032 (Journal of the American Chemical Society, 2011).

Columns and labels:
[1] = λirr = 400 nm; cited from earlier work
human cathepsin B = human cathepsin B (Homo sapiens, UniProt P07858); experiment: Cathepsin B inhibition, fluorogenic substrate Z-Arg-Arg-AMC; format: biochemical; settings: 1 alone; acetate buffer pH 6.0, cat B 8 nM, 1% DMSO
Outline: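 Human cathepsin B at 8 nM in 0.4 M acetate buffer (pH 6.0, 4 mM EDTA, 8 mM DTT, final 1% DMSO), with Z-Arg-Arg-AMC at 100 μM. Reactions were run in the dark or after 10 min irradiation of the test compound (250 W tungsten halogen lamp, >395 nm, H2O filter). IC50 came from a sigmoidal fit of activity versus log[inhibitor], with 100% set by the no-inhibitor control.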

human cathepsin K = molecular target: T1, human cathepsin K (Homo sapiens, UniProt P43235); experiment: Cathepsin K inhibition, fluorogenic substrate Z-Gly-Pro-Arg-AMC; format: biochemical; settings: 1 alone; acetate buffer pH 5.5, cat K 20 nM, 1% DMSO
T1 sequence (P43235 115-329): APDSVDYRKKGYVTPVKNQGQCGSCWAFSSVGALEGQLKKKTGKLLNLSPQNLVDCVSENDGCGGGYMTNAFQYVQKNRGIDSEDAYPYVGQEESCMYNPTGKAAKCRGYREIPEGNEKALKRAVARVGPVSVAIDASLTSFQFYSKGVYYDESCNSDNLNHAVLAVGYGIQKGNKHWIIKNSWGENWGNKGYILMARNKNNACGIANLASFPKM
Outline: (§1)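 Human cathepsin K or L at 20 nM in 0.4 M acetate buffer (pH 5.5, 4 mM EDTA, 8 mM DTT, final 1% DMSO). Substrates at 100 μM were Z-Gly-Pro-Arg-AMC for K and Z-Phe-Arg-AMC for L. Reactions were run in the dark or after 10 min irradiation (250 W tungsten halogen lamp, >395 nm, H2O filter). IC50 came from a sigmoidal fit versus log[inhibitor], with 100% set by the no-inhibitor control.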

human cathepsin L = human cathepsin L (Homo sapiens, UniProt P07711); experiment: Cathepsin L inhibition, fluorogenic substrate Z-Phe-Arg-AMC; format: biochemical; settings: 1 alone; acetate buffer pH 5.5, cat L 20 nM, 1% DMSO
Outline: as §1

[2] = molecular target: human cathepsin B in hBMSC lysates (Homo sapiens, UniProt P07858); experiment: Cathepsin B activity in hBMSC lysates, Z-Arg-Arg-AMC; format: biochemical; settings: 1 alone; hBMSC lysate
Outline: (§2)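 Cathepsin B activity was measured in DU145 or hBMSC cell lysates with fluorogenic Z-Arg-Arg-AMC at 100 μM, run in the dark or after the test compound was irradiated for 10 min with a 250 W tungsten halogen lamp (>395 nm, H2O filter). Activity was plotted against log[inhibitor] and fit to a sigmoidal curve to give IC50, with 100% set by the no-inhibitor control.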

papain = molecular target: T2, papain (Carica papaya, UniProt P00784); experiment: Papain inhibition, chromogenic substrate BAPNA; format: biochemical; settings: inhibitor 1 alone; papain 650 nM, phosphate buffer pH 6.5, 11% DMSO
T2 sequence (P00784 134-345): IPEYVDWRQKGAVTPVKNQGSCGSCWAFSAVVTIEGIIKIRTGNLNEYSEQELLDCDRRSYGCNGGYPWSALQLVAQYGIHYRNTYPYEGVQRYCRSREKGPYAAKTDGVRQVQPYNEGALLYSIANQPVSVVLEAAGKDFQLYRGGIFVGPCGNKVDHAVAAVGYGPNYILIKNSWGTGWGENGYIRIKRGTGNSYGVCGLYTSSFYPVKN

[3] = molecular target: human cathepsin B in DU145 lysates (Homo sapiens, UniProt P07858); experiment: Cathepsin B activity in DU145 cell lysates, Z-Arg-Arg-AMC; format: biochemical; settings: 1 alone; DU145 lysate
Outline: as §2

human cathepsin L, sequence (P07711 114-333): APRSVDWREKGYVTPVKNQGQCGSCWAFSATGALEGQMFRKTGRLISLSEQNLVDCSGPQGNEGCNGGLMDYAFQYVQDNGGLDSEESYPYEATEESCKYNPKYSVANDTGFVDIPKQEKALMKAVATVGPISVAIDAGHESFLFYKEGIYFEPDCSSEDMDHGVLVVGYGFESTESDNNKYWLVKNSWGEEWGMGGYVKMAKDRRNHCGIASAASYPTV

In the case of CC#N.CC#N.[Cl-].[Cl-].[Ru+2].c1ccc(-c2ccccn2)nc1.c1ccc(-c2ccccn2)nc1 [cis-[Ru(bpy)2(MeCN)2]Cl2], the “overall photoaquation quantum yield ΦR→P” value [1] is given as 0.21.
CC(=O)N[C@@H](Cc1ccccc1)C(=O)NCC#N [compound 1, Ac-Phe-NHCH2CN, reference compound] showed an IC50 (human cathepsin B) of 133 µM, an IC50 (human cathepsin K) of 12 µM and an IC50 (human cathepsin L) of 72 µM. The IC50 [2] was 183 µM, the IC50 (papain) was 0.638 µM and the IC50 [3] was 182 µM.
